In ChEMBL document CHEMBL4699541, “Fragment based drug design and diversity-oriented synthesis of carboxylic acid isosteres” (Bioorg Med Chem, 2020):

Key:
Format in all cases: physicochemical
[1] = Dissociation constant, pKa of compound in water by Sirius T3 apparatus based potentiometric titration analysis
[2] = Octanol/water partition coefficient, logP of compound by Sirius T3 apparatus based potentiometric titration analysis
Procedure, shortened: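 Measured by potentiometric (pH-metric) titration in an immiscible octanol–water biphasic system on a Sirius T3. Run at 25 °C at constant ionic strength (0.15 M KCl), using the pKa values determined earlier on the same instrument. Samples came from 50 mM DMSO stocks.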

[3] = Distribution coefficient, logD of compound at pH 8 by Sirius T3 apparatus based potentiometric titration analysis; conditions: octanol/water
[4] = Distribution coefficient, logD of compound at pH 3 by Sirius T3 apparatus based potentiometric titration analysis; conditions: octanol/water
[5] = Dissociation constant, pKa of compound in DMSO by Sirius T3 apparatus based potentiometric titration analysis
[6] = Dissociation constant, pKa of compound measured under acidic conditions by Sirius T3 apparatus based potentiometric titration analysis

| SMILES | pKa [1] | logP [2] | logD [3] | logD [4] | pKa [5] | pKa [6] |
| --- | --- | --- | --- | --- | --- | --- |
| Cc1cccc(C(N)=O)c1 | > 12 |  |  |  |  |  |
| Cc1cccc(CC(=O)O)c1 | 4.13 | 1.98 | -0.7 | 1.35 |  |  |
| Cc1cccc(-c2nnn[nH]2)c1 |  | 1.75 | -0.95 | 1.1 | 4.07 |  |
| Cc1cccc(C2=C(O)COC2=O)c1 |  | 2.32 | -0.87 | 1.26 | 2.95 |  |
| Cc1cccc(C/C(N)=N/O)c1 | > 12 |  |  |  |  | 5.27 |
| Cc1cccc(/C(N)=N/O)c1 | > 12 |  |  |  |  | 4.97 |
| Cc1cccc(-c2noc(S)n2)c1 |  | 2.65 | -0.7 | 1.44 | 2.64 |  |
| Cc1cccc(CC(=O)NS(C)(=O)=O)c1 |  | 0.97 | -1.58 | 0.44 | 4.63 |  |
| Cc1cccc(Cc2noc(S)n2)c1 |  | 2.39 | -0.7 | 1.42 | 3.19 |  |
| Cc1cccc(CC(N)=O)c1 | > 12 |  |  |  |  |  |
| Cc1cccc(Cc2nsc(O)n2)c1 |  | 2.15 | 0.42 | 2.02 | 6.35 |  |
| Cc1cccc(-c2nsc(O)n2)c1 |  | 2.22 | 0.34 | 2.04 | 5.99 |  |
| Cc1cccc(Cc2noc(O)n2)c1 | 5.59 | 1.63 | -0.42 | 1.39 |  |  |
| Cc1cccc(-c2noc(O)n2)c1 | 5.12 | 1.14 | -1.11 | 0.8 |  |  |
| Cc1cccc(Cc2nnn[nH]2)c1 |  | 1.51 | -0.96 | 1.07 | 4.73 |  |
| Cc1cccc(C(=O)O)c1 | 3.99 |  |  |  |  |  |
